Autophagy mod: modulators of autophagy; calls only at 10 µM (by protocol); MEF GFP-LC3 puncta imaging; test concentration mostly 10 µM; 190,000 tested, 0.98% active;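 active = percentage of spot-positive cells more than 3 SD above its plate mean, without a fluorescence outlier flag or 80% toxicity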
Dynein cargo inh: dynein cargo transport inhibition. 3617.4 mouse cells, GR-EGFP nuclear translocation imaging; test concentration mostly 20 µM; stimulated with dexamethasone, 1 µM; hits give low values. z-score, hits read low. 220,000 tested, 0.47% active;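 active = plate z-score of nuclear minus cytoplasmic receptor signal below a set negative limit, without overly bright fluorescence or cell loss, cut at about -3.5 in these data, passing the limit was not always enough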;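 also: z-score of nuclear minus cytoplasmic ring GR-EGFP intensity difference per well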
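Buffer or medium: Induction medium lacking tetracycline, stripped serum | Also added: Dexamethasone agonist, 1.0 µM final, for 30 min | Timing: 48 h induction, 1 h compound, 30 min dex at 37 °C | Detection: Formaldehyde fixation, Hoechst nuclear stain, 10x automated fluorescence imaging | Measure: Nuclear versus cytoplasmic GR-EGFP signal, averaged per well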
MT stabilizer: stabilizes microtubules in HeLa cells | AID 2205 | 200,000 tested, 0.83% active | % tubulin-high responders, % at 10 µM | HeLa tubulin immunostaining HCS, 24 h; share of cells brighter than vehicle mean+2SD;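 active = plate Z-score above 3 for both tubulin-high and condensed-nucleus cell shares, with cell loss under 80%, at 10 µM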;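 also: anti alpha tubulin signal scored within the nucleus-defined area of each cell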
bCat nuc transl: beta-catenin nuclear translocation modulation. HeLa beta-catenin nuclear translocation, immunofluorescence imaging. nuclear translocation activity, % at 5 µM. 190,000 tested, 0.3% active;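 active = nuclear translocation activity above 50% at 5 µM, with a well cell count of 50 or more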;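 also: per-cell ratio of nuclear to cytoplasmic median beta-catenin stain intensity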
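assay system = human HeLa cells, endogenous beta-catenin | times = compound treatment 24 h, 37°C, 5% CO2 | detection = Anti-beta-catenin immunofluorescence on PFA-fixed, Triton-permeabilized cells, DAPI nuclei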
CHOP inhibitor: CHOP inhibition in unfolded protein response | CHO-K1 CHOP-promoter luciferase, tunicamycin-induced, 15-18 h | inhibition, % at 10 µM | 220,000 tested, 3.8% active;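 active = compounds that reduced the stress-induced luciferase reporter signal by more than about 70% of percent inhibition, limit read from the data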
L major viab: Leishmania major promastigote growth inhibition | Leishmania major promastigotes, resazurin fluorescence viability | inhibition, % at 10 µM | 200,000 tested, 9% active; in the data active = inhibition above about 50%;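 also: promastigotes grown with compound for 44 hours at 28 °C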
Each line names hits and unclear results; the compound was inactive in the other large screens. Shown are actives, neighbours in structure and some others; about 12% of the full set was active somewhere.

CC(C)C(=O)Nc1ccc(C(=O)Nc2ccc(Br)cc2F)cc1	none
Cn1cc([N+](=O)[O-])c(C(=O)Nc2ccc(-c3nc4ccccc4o3)cc2)n1	none (no result: Autophagy mod, MT stabilizer, L major viab)
Cc1onc(-c2ccccc2Cl)c1C(=O)N(Cc1nc(-c2ccccc2)no1)C1CCCCC1	L major viab 54 (no result: bCat nuc transl)
CC(C)Oc1ccc(N2CC(C(=O)NC3=NCCS3)CC2=O)cc1 (stereo unspecified)	none
COc1cc2oc3ccccc3c2cc1N(CC(=O)N(C)C)S(=O)(=O)c1ccc(C)cc1	L major viab 66
Cc1csc(NC(=O)[C@@H]2CCCN2C(=O)c2cccs2)n1	none
CCn1c(SCC(=O)Nc2cc(C)on2)nc2sc3c(c2c1=O)CCCC3	Autophagy mod active, CHOP inhibitor 107.3
O=C(O)c1ccc(N/N=C/c2cn(Cc3ccccc3F)c3ccccc23)cc1	none (no result: Autophagy mod, MT stabilizer, L major viab)
C=CCn1c(COc2cccc(C)c2C)nnc1SCC(=O)N1CCN(c2ccccc2)CC1	CHOP inhibitor 70.6
O=C1NN=C(CSc2n[nH]c(=S)s2)CS1	none
COc1ccc(C(NC(=O)c2c(F)c(F)c(F)c(F)c2F)c2ccccc2)cc1 (stereo unspecified)	L major viab 94.9
Cc1ccc(O)c(N=NC2=C(O)CC(C)(C)CC2=O)c1	L major viab 98.9 (no result: bCat nuc transl)
CN1CCN(CCC(=O)Nc2cccc(Br)c2)CC1	none (no result: Autophagy mod, MT stabilizer, L major viab)
Cn1c(N)c(S(=O)(=O)c2ccc(Br)cc2)c2nc3ccccc3nc21	L major viab 75
NC(=O)c1c(/N=C/c2cccnc2)sc2c1CCCC2	none (no result: Autophagy mod, MT stabilizer, L major viab)
COc1ccc(N/N=C(\C#N)C(N)=O)cc1	none
COc1ccc(-c2nnc(Nc3nc4c(OC)cccc4s3)o2)c(OC)c1	L major viab 94.3
CC(C)c1ccc(OCc2nc(-c3ccccn3)no2)c(Br)c1	CHOP inhibitor 71 (no result: Autophagy mod)
Cc1ccc(-n2cc(CNCCc3ncc(C)[nH]3)c(-c3ccc(F)cc3)n2)cc1	L major viab 100
O=C(/C=C/c1ccc([N+](=O)[O-])cc1)c1cccnc1	L major viab 94.7
C/C(=N/NC(=O)CNc1ccc(Cl)cc1C)c1ccc(C)cc1	CHOP inhibitor 87
CCCCN1CCC(n2c(=O)[nH]c3ccccc32)CC1	none (no result: Autophagy mod, Dynein cargo inh, MT stabilizer, bCat nuc transl, L major viab)
Cc1[nH]c2ccc(F)cc2c1CCN(Cc1cccnc1)C(=S)Nc1cccc(F)c1	L major viab 100
Cc1ccc(/C=N/Nc2cn[nH]c(=O)n2)o1	none
COc1ccc2c(C)cc(SCC(=O)N(C)C3CCS(=O)(=O)C3)nc2c1 (stereo unspecified)	Autophagy mod active
COc1nc(N=C(N)N)nc2ccc(C)cc12	none
S=C(NCc1ccco1)N1CCN(Cc2ccc(Cl)cc2Cl)CC1	CHOP inhibitor 74 (no result: bCat nuc transl)
Cc1ccnc(NC(=O)c2ccc(S(=O)(=O)c3ccccc3)cc2)c1	none
CC(Oc1ccc(Cl)cc1Cl)c1nc(-c2ccc(NC(=O)c3cccnc3)cc2)no1 (stereo unspecified)	L major viab 95 (no result: bCat nuc transl)
COc1ccc(C(C)=O)cc1CN1CCCCC1	none
CCOc1ccc(-c2nc(-c3ccncc3)no2)cc1OCC	L major viab 89
NC(=O)c1ccccc1OCC(=O)Nc1ccc(Cl)c(Cl)c1	none (no result: Autophagy mod, MT stabilizer, L major viab)
COc1ccc(CNC(=O)C(C#N)c2nc3ccccc3nc2N2CCN(C)CC2)cc1 (stereo unspecified)	none
COc1ccc(OC)c(C2=NOC(C(=O)NCc3ccco3)C2)c1 (stereo unspecified)	MT stabilizer 21 (no result: bCat nuc transl)
O=C1CCCC(O)=C1N=Nc1cccc(C(=O)O)c1	none
COc1ccccc1NC(=O)c1sc2nc(Cc3ccccc3)cc(C(F)(F)F)c2c1N	Autophagy mod active
CN1CCc2c(sc(/N=C/c3cc(C(C)(C)C)ccc3O)c2C#N)C1	none (no result: Autophagy mod, MT stabilizer, L major viab)
COc1ccc(C2=C(C=Nc3c(C)n(C)n(-c4ccccc4)c3=O)C(c3ccccc3C)c3ccccc3O2)cc1OC (stereo unspecified)	none
CCC(=O)n1nc(-c2ccccc2)nc1N	none
OCCC1CN(Cc2ccccc2-c2ccco2)CCN1C1CCCC1 (stereo unspecified)	none
COc1ccc(C(=O)Nc2ccc(S(=O)(=O)N3CCCCC3)cc2)cc1OC	L major viab 67.2 (no result: bCat nuc transl)
COc1ccc(CCn2c(O)c(C=Nc3cccc(F)c3)c(=O)[nH]c2=O)cc1OC	CHOP inhibitor 80.1 (no result: Autophagy mod, MT stabilizer, L major viab)
COc1ccc(C(=O)/C(C#N)=N/Nc2ccccc2[N+](=O)[O-])cc1	bCat nuc transl 59
COc1ccc2cc(C(=O)C3CCCN(Cc4cnc(C)s4)C3)ccc2c1 (stereo unspecified)	L major viab 79
Cc1ccc(-c2nnn(CC(=O)Nc3ccccc3N3CCOCC3)n2)cc1	none
C=CCC(CC=C)(NC(=O)c1cccc(C)c1)c1ccccc1	L major viab 68 (no result: bCat nuc transl)
N#Cc1ccc(S(=O)(=O)N2CCc3[nH]c4ccc(F)cc4c3C2)cc1	none (no result: Autophagy mod, MT stabilizer, L major viab)
Cc1cccc(OCC(=O)N/N=C/c2cccn2C)c1	none (no result: Autophagy mod, MT stabilizer, L major viab)
COc1ccc(/C=C2\SC(=S)N(CCCC(=O)Nc3ccccn3)C2=O)cc1OC	L major viab 63
COc1ccc(-n2c(C)cc(C(=O)CN3C(=O)C(=O)N(Cc4ccccc4)C3=O)c2C)cc1	MT stabilizer 12.8
Cc1ccc(Nc2nc(NCCCN3CCOCC3)nc(N)c2[N+](=O)[O-])cc1C	L major viab 52
COc1ccc(Cl)cc1-c1nc(-c2ccc(NC(=O)c3cccs3)cc2)no1	L major viab 65
Cc1ccc(C(=O)NCC2(c3ccccc3)CCCC2)cc1	none
COc1ccc(NC(C)=O)cc1NC(=O)CN1CCN(C(=O)c2ccco2)CC1	none
C=C(C)COc1ccc(-c2[nH]ncc2Oc2ccccc2OC)c(O)c1	L major viab 54
COc1ccc(-c2nnc3ccc(SC)nn23)cc1	none
OCC(O)CN1CCN(c2ccccc2)CC1 (stereo unspecified)	none (no result: bCat nuc transl)
CCc1cc2c(C)cc(=O)oc2cc1OC(=O)C1CCCN1C(=O)OC(C)(C)C (stereo unspecified)	L major viab 89
Cc1cc2nc(-c3ccc(SCc4ccc(C#N)cc4)nc3)[nH]c2cc1C	L major viab 62
COc1ccc(C2N(c3ccc(C)cc3)CCN2c2ccc(C)cc2)cc1O	CHOP inhibitor 95
Cc1nnc(NC(=O)c2ccc(S(=O)(=O)N3CCOCC3)cc2)s1	none (no result: Autophagy mod, MT stabilizer, L major viab)
COc1cccc(-c2cc(N)nn2C(=O)Nc2ccc(Cl)cc2)c1	CHOP inhibitor 95 (no result: Autophagy mod)
CC1=CC(C)(C)Nc2ccc(C)cc21	none
Cn1c(Cc2ccccc2)[n+](C)c2ccccc21	none
COCCn1c(SCC(=O)Nc2cccc(C)n2)nnc1-c1ccco1	none
CCCCc1nc2ccccc2c(=O)n1NC(=O)c1c(O)c2c(n(CC(C)C)c1=O)CCCC2	none
